{
  "source": "ChEMBL document CHEMBL3421557",
  "about": "“Sesamol reduces the atherogenicity of electronegative L5 LDL in vivo and in vitro” (J Nat Prod, 2015)",
  "key": {"[1]": {"molecular_target": "T1, Nitric oxide synthase 3 (Homo sapiens) (UniProt P29474)", "T1 sequence (whole entry)": "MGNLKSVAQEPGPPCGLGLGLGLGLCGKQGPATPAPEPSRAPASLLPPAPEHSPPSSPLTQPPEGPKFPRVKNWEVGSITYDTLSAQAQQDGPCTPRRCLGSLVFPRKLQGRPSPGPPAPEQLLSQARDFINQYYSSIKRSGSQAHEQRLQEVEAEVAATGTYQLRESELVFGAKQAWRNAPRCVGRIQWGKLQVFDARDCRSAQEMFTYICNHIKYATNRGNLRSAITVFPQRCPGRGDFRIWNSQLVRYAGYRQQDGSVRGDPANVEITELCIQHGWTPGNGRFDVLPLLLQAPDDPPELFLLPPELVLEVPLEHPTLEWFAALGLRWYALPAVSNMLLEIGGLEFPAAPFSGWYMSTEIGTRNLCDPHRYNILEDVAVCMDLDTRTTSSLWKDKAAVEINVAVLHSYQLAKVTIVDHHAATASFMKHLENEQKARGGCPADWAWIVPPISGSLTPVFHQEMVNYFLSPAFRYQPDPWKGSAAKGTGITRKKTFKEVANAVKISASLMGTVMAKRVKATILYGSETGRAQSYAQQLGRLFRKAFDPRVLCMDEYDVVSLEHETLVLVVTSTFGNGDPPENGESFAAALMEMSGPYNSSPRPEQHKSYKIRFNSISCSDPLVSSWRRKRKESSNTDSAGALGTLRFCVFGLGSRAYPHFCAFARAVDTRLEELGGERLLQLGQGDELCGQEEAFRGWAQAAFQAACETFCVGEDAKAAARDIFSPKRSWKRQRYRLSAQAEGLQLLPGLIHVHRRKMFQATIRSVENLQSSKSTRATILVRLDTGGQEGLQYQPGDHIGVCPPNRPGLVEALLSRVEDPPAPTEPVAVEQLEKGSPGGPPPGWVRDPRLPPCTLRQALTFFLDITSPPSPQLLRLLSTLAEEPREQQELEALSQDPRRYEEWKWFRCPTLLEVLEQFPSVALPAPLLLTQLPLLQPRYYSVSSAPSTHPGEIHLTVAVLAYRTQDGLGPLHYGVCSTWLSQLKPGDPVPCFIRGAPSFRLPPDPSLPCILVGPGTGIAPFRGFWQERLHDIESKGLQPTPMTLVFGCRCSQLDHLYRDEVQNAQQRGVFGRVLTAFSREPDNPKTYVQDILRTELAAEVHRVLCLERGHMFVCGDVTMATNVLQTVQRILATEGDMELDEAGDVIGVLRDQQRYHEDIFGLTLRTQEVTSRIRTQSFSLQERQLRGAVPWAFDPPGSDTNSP", "assay": "Induction of eNOS phosphorylation in HAEC at 3 uM measured at 30 mins by Western blot analysis in presence of wortmannin and Akt inhibitor", "outline": "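HAECs pretreated 30 min with vehicle (0.1% DMSO), 20 nM wortmannin or 2 nM Akt inhibitor, then ± 3 µM agent for 30 min. p-Akt and p-eNOS were immunoblotted and normalized to β-actin relative to vehicle control. Densitometry, n = 4 independent experiments, mean ± SD, t-test.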"}, "Homo sapiens [2]": {"species": "Homo sapiens", "assay": "Inhibition of L5-induced caspase-3 activation in HAEC preincubated for 30 mins followed by L5 induction measured after 24 hrs by immunoblot analysis", "assay_type": "functional", "outline": "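HAECs pretreated 30 min with vehicle (0.1% DMSO) or agent (0.3–3 µM), then ± L5 (50 µg/mL) 24 h. Cleaved caspase-3 immunoblot normalized to β-actin relative to vehicle control. Densitometry, n = 4, mean ± SD, Student's t-test.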"}, "Syrian golden hamster [3]": {"tested_on": "Syrian golden hamster", "assay": "Antiatherogenic activity in high-fat diet fed Syrian hamster assessed as reduction of atherosclerotic lesions size in aortic arch at 100 mg/kg, po administered for 16 weeks by oil red o staining-based assay relative to high-fat diet fed control", "assay_type": "functional, Mesocricetus auratus", "set-up": "scale not given: the % may be the effect or the level left", "outline": "(§1)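 High-fat-diet hamsters gavaged 50 or 100 mg/kg in 0.5% CMC for 16 weeks (n = 8/group). Aorta from root to mid-descending thoracic segment was fixed in 4% PFA and stained with 0.6% Oil Red O in 60% isopropanol for 30 min. Plaque area was taken as a ratio of total luminal area from stereoscope en face images. Mean ± SD, t-test.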"}, "Syrian golden hamster [4]": {"tested_on": "Syrian golden hamster", "assay": "Antiatherogenic activity in high-fat diet fed Syrian hamster assessed as reduction of atherosclerotic lesions size in aortic arch at 50 mg/kg, po administered for 16 weeks by oil red o staining-based assay relative to high-fat diet fed control", "assay_type": "functional, Mesocricetus auratus", "set-up": "scale not given: the % may be the effect or the level left", "outline": "as §1"}, "Syrian golden hamster [5]": {"tested_on": "Syrian golden hamster", "assay": "Antiatherogenic activity in high-fat diet fed Syrian hamster assessed as decrease in plasma total cholesterol level at 50 to 100 mg/kg, po administered for 16 weeks by automated analyzer relative to high-fat diet fed control", "assay_type": "functional, organism-based", "conditions": "Mesocricetus auratus", "outline": "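High-fat-diet hamsters gavaged 50 or 100 mg/kg in 0.5% CMC for 16 weeks (n = 8/group); chow and HFD controls received vehicle. Serum from fasted blood (3000g, 10 min) was assayed for TC, TG, VLDL-C, LDL-C and HDL-C with enzymatic kits on an automated analyzer. Mean ± SD, Student's t-test versus HFD group.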"}, "Homo sapiens [6]": {"species": "Homo sapiens", "assay": "Inhibition of L5-induced apoptosis in HAEC preincubated for 30 mins followed by L5 induction measured after 24 hrs by Hoechst 33342 and calcein-AM staining-based fluorescence microscopic analysis", "assay_type": "functional", "outline": "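Subconfluent HAECs pretreated 30 min with vehicle (0.1% DMSO) or agent (0.3, 1, 3 µM), then ± L5 (50 µg/mL; L1 as negative control) for 24 h. Cells stained 10 min with 1 µM Hoechst 33342 plus calcein-AM and imaged by epifluorescence. Condensed or fragmented nuclei were scored as apoptotic; percentage of apoptotic cells from 6 samples, mean ± SD, t-test.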"}, "Syrian golden hamster [7]": {"tested_on": "Syrian golden hamster", "assay": "Antiatherogenic activity in high-fat diet fed Syrian hamster assessed as decrease in plasma L5 level at 100 mg/kg, po administered for 16 weeks by fast protein liquid chromatographic analysis (reference value: 13.7%)", "assay_type": "functional, Mesocricetus auratus", "set-up": "scale not given: the % may be the effect or the level left"}, "Homo sapiens [8]": {"species": "Homo sapiens", "assay": "Reversal of L5-induced Akt dephosphorylation in HAEC at 3 uM preincubated for 30 mins followed by L5 induction measured after 24 hrs by Western blot analysis", "outline": "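HAECs pretreated 30 min with vehicle (0.1% DMSO) or 3 µM agent, then ± L5 (50 µg/mL) for 24 h. p-Akt immunoblot normalized to β-actin relative to vehicle control. Densitometry, 4 independent experiments, mean ± SD, Student's t-test.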"}, "Syrian golden hamster [9]": {"tested_on": "Syrian golden hamster", "assay": "Antiatherogenic activity in high-fat diet fed Syrian hamster assessed as decrease in plasma L5 level at 50 mg/kg, po administered for 16 weeks by fast protein liquid chromatographic analysis (reference value: 13.7%)", "assay_type": "functional, Mesocricetus auratus", "set-up": "scale not given: the % may be the effect or the level left"}, "Homo sapiens [10]": {"species": "Homo sapiens", "assay": "Inhibition of L5-induced LOX1 expression in HAEC at 0.3 to 3 uM by immunoblot analysis", "assay_type": "functional", "outline": "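HAECs exposed to agent at the indicated concentrations with L5 (50 µg/mL). LOX-1 immunoblot on lysates, normalized to β-actin relative to untreated control. Densitometry from 4 independent experiments, mean ± SD, Student's t-test.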"}, "Syrian golden hamster [11]": {"tested_on": "Syrian golden hamster", "assay": "Antiatherogenic activity in high-fat diet fed Syrian hamster assessed as downregulation of active caspase-3 expression in aorta at 50 to 100 mg/kg, po administered for 16 weeks by immunohistochemical analysis", "assay_type": "functional, organism-based", "conditions": "Mesocricetus auratus"}, "[12]": {"molecular_target": "Oxidized low-density lipoprotein receptor 1 (Homo sapiens) (UniProt P78380)", "assay": "Inhibition of LOX1-induced DiI-L5 endocytosis in HAEC at 3 uM preincubated for 30 mins followed by DiI-L5 treatment measured after 8 hrs by fluorescence microscopic analysis", "outline": "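L5 labeled with DiI (1 mg/mL L5 with 80 µM DiI, 37 °C overnight), re-isolated by ultracentrifugation and dialyzed. HAECs were pretreated ± 3 µM agent for 30 min, then given DiI-L5 (50 µg/mL) for 8 h. Internalization was imaged by fluorescence microscopy with Hoechst nuclear counterstain.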"}, "[13]": {"molecular_target": "T1, Nitric oxide synthase 3 (Homo sapiens)", "assay": "Induction of eNOS phosphorylation in HAEC at 3 uM after 10 to 30 mins by Western blot analysis", "outline": "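HAECs treated with 3 µM agent or vehicle (0.1% DMSO) for 10, 30, 60, 120 and 240 min. Lysates were immunoblotted for p-eNOS and p-Akt, normalized to total eNOS or Akt relative to vehicle control. Densitometry, 4 independent experiments, mean ± SD, Student's t-test.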"}},
  "note": "Activity calls are given as the source filed them. The calls are words filed in the database; no cut-off is given here.",
  "data": [
    {"smiles": "Oc1ccc2c(c1)OCO2", "values": [
      {"measurement": "Activity", "setting": "[1]", "value": "inactive"},
      {"measurement": "inhibition", "setting": "Homo sapiens [2]", "value": "Dose-dependent effect"},
      {"measurement": "Activity", "setting": "Syrian golden hamster [3]", "value": 47.3, "unit": "%"},
      {"measurement": "Activity", "setting": "Syrian golden hamster [4]", "value": 31.5, "unit": "%"},
      {"measurement": "Activity", "setting": "Syrian golden hamster [5]", "value": "Active"},
      {"measurement": "inhibition", "setting": "Homo sapiens [6]", "value": "Dose-dependent effect"},
      {"measurement": "Activity", "setting": "Syrian golden hamster [7]", "value": 5.7, "unit": "%"},
      {"measurement": "Activity", "setting": "Homo sapiens [8]", "value": "Active"},
      {"measurement": "Activity", "setting": "Syrian golden hamster [9]", "value": 9.5, "unit": "%"},
      {"measurement": "inhibition", "setting": "Homo sapiens [10]", "value": "Active"},
      {"measurement": "Activity", "setting": "Syrian golden hamster [11]", "value": "Active"},
      {"measurement": "inhibition", "setting": "[12]", "value": "Active"},
      {"measurement": "Activity", "setting": "[13]", "value": "Active"}
    ]}
  ]
}
